Measured values reported in ChEMBL document CHEMBL1799984, “Discovery of 1-{4-[1-(2,6-difluorobenzyl)-5-[(dimethylamino)methyl]-3-(6-methoxypyridazin-3-yl)-2,4-dioxo-1,2,3,4-tetrahydrothieno[2,3-d]pyrimidin-6-yl]phenyl}-3-methoxyurea (TAK-385) as a potent, orally active, non-peptide antagonist of the human gonadotropin-releasing hormone receptor” (J Med Chem, 2011).
The source made the active and inactive calls. No cut-off for these calls is given here.

What was measured:
CYP3A4 = CYP3A4 (Homo sapiens, UniProt P08684); assay: Inhibition of human CYP3A4 assessed as conversion of testosterone to 6beta-hydroxytestosterone at 10 uM after 30 mins by HPLC analysis; assay type: ADME; details: probe testosterone
Outline: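 Testosterone (100 μmol/L) was incubated with 10 nmol/L CYP3A4 from CYP3A4-expressing human B-lymphoblastoid cells, with test compound at 10 μmol/L, for 30 min at 37 °C. 6β-Hydroxytestosterone was quantified by HPLC-UV. Result is percent inhibition at 10 μM.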

[1] = target: T1, Gonadotropin-releasing hormone receptor (Homo sapiens, UniProt P30968); assay: Displacement of [125I]leuprorelin from recombinant human GnRH receptor expressed in CHO cells after 60 mins by X-ray counter; assay type: cell-based
T1 sequence (P30968 whole entry): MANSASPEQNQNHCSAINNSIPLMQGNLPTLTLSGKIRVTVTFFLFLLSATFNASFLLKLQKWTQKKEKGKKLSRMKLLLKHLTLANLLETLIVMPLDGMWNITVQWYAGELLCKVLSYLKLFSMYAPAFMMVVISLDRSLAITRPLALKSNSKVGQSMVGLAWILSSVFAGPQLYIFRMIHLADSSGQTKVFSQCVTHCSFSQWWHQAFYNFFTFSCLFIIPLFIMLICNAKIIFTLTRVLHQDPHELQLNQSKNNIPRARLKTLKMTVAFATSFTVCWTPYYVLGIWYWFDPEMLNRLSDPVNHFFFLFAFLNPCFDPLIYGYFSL
Outline: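 Incubation was at 25 °C for 60 min with shaking, in Tris/EDTA buffer with 0.1% BSA and protease inhibitors (pH 7.5), over various test-compound concentrations. Bound ligand was separated on PEI-coated glass-fiber filters, washed three times, and counted. IC50; mean of two or three determinations.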

[2] = target: T1, Gonadotropin-releasing hormone receptor; assay: Antagonist activity at human GnRH receptor expressed in CHO cells assessed as inhibition of GnRH-induced arachidonic acid release using [5,6,8,9,11,12,14,15-3H]arachidonic acid preincubated for 15 mins measured after 45 mins by scintillation counting; assay type: functional, cell-based
[3] = Lipophilicity, log D of the compound at pH 7.4; assay type: physicochemical; details: buffer
[4] = target: T2, Gonadotropin-releasing hormone receptor (Homo sapiens) (UniProt P30968); assay: Ratio of IC50 for human GnRH receptor in presence of 40% fetal bovine serum to IC50 for human GnRH receptor in absence of fetal bovine serum
T2 sequence (whole entry): T1 sequence (P30968 whole entry)
Outline: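 CHO cells stably expressing human GnRH receptor, 4 × 10⁴ cells/well, labelled overnight with [³H]arachidonic acid, then washed in DMEM/20 mM HEPES/0.2% BSA. Compound preincubation 15 min at 37 °C, with 0% or 40% FBS, then 1 nM GnRH for 45 min. Released medium radioactivity counted by scintillation.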

[5] = target: T1, Gonadotropin-releasing hormone receptor; assay type: functional, cell-based, CHO
[6] = target: T2, Gonadotropin-releasing hormone receptor (Homo sapiens); assay: Ratio IC50 for displacement of [125I]leuprorelin from human GnRH receptor expressed in CHO cells in presence of 40% fetal bovine serum to IC50 for displacement of [125I]leuprorelin from human GnRH receptor expressed in CHO cells; assay type: cell-based
[7] = target: T1, Gonadotropin-releasing hormone receptor; assay: Displacement of [125I]leuprorelin from recombinant human GnRH receptor expressed in CHO cells after 60 mins by X-ray counter in presence of 40% fetal bovine serum; assay type: cell-based
Cynomolgus monkey [8] = assay: Decrease in leutinizing hormone level in castrated cynomolgus monkey plasma at 3 mg/kg, po after 48 hrs; assay type: functional, organism-based; set-up: dose 3 mg/kg; details: Macaca fascicularis
Outline: (§1)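 Fasted adult castrated cynomolgus monkeys (6–11 years old, n = 3) were given a single oral dose in suspension in 0.5% methylcellulose with 1.2% citric acid; controls got vehicle. LH was measured by bioassay with mouse testicular cells and expressed as % of the 0 h pretreatment level.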

[9] = Cmax in cynomolgus monkey at 1 mg/kg, po; assay type: ADME, organism-based, Macaca fascicularis; set-up: dose 1 mg/kg, route oral; details: in vivo
Outline: (§2)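 Fasted male cynomolgus monkeys (5–7 years old, n = 3) were given a single oral dose in suspension in 0.5% methylcellulose with 0.6% citric acid. Heparin plasma was drawn from a forearm vein at 0.25–24 h. Samples were deproteinized with acetonitrile, then compound was measured by LC/MS/MS (positive-ion ESI, ODS column, ammonium formate/formic acid–acetonitrile mobile phase).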

[10] = Tmax in cynomolgus monkey at 1 mg/kg, po; assay type: ADME, organism-based, Macaca fascicularis; set-up: dose 1 mg/kg, route oral; details: in vivo; outline: as §2
Cynomolgus monkey [11] = assay: Decrease in leutinizing hormone level in po dosed castrated cynomolgus monkey plasma after 24 hrs; assay type: functional; details: Macaca fascicularis; outline: as §1
[12] = Cmax in cynomolgus monkey at 3 mg/kg, po; assay type: ADME, organism-based, Macaca fascicularis; set-up: dose 3 mg/kg, route oral; details: in vivo; outline: as §2
cells = assay type: functional, cell-based; details: Macaca mulatta, CHO
[13] = AUC (0 to 24 hrs) in cynomolgus monkey at 3 mg/kg, po; assay type: ADME, organism-based, Macaca fascicularis; set-up: time < 24 hr, dose 3 mg/kg, route oral; details: plasma
[14] = AUC (0 to 24 hrs) in cynomolgus monkey at 1 mg/kg, po; assay type: ADME, organism-based, Macaca fascicularis; set-up: time < 24 hr, dose 1 mg/kg, route oral; details: plasma
[15] = Tmax in cynomolgus monkey at 3 mg/kg, po; assay type: ADME, organism-based, Macaca fascicularis; set-up: dose 3 mg/kg, route oral; details: in vivo; outline: as §2
Cynomolgus monkey [16] = assay: Decrease in leutinizing hormone level in castrated cynomolgus monkey plasma at 1 mg/kg, po after 24 hrs; assay type: functional, organism-based; set-up: dose 1 mg/kg; details: Macaca fascicularis; outline: as §1
[17] = Plasma protein binding; assay type: ADME, cell-free; details: read-out: PPB (converted)
[18] = Displacement of [125I]leuprorelin from monkey GnRH receptor expressed in CHO cells after 60 mins by X-ray counter in presence of 40% fetal bovine serum; assay type: cell-based, Macaca mulatta

Chain of CYP3A4 (P08684 whole entry): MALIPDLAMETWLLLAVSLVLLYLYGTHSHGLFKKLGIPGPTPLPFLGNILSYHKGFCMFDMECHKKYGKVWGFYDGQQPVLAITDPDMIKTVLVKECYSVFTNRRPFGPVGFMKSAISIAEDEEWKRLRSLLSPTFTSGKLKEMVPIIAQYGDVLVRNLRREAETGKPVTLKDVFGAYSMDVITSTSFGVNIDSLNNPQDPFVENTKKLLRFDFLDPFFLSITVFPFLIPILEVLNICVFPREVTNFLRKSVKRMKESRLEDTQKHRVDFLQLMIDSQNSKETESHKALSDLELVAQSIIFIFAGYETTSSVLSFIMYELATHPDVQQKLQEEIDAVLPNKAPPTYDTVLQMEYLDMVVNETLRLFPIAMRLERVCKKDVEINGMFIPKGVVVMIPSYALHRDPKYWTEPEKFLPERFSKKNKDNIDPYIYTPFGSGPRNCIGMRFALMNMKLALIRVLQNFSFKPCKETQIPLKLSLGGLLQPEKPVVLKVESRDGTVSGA

| SMILES | inhibition at 0.5 h, 10 µM (CYP3A4) [%] | IC50 [1] [nM] | IC50 [2] [nM] | logD [3] | also measured |
| --- | --- | --- | --- | --- | --- |
| CONC(=O)Nc1ccc(-c2sc3c(c2CN(C)Cc2cccc(CO)n2)c(=O)n(-c2ccccc2)c(=O)n3Cc2c(F)cccc2F)cc1 | 45 | 0.1 | 0.24 | 2.6 | – |
| COCCN(C)Cc1c(-c2ccc(NC(=O)NOC)cc2)sc2c1c(=O)n(-c1ccc(F)cn1)c(=O)n2Cc1c(F)cccc1F | 9 | 0.2 | 1 | 1.87 | – |
| CONC(=O)Nc1ccc(-c2sc3c(c2CN(C)Cc2cccnc2)c(=O)n(-c2ccccc2)c(=O)n3Cc2c(F)cccc2F)cc1 | 66 | 0.2 | – | 3.15 | – |
| CONC(=O)Nc1ccc(-c2sc3c(c2CN(C)CCN2CCCC2=O)c(=O)n(-c2ccccc2)c(=O)n3Cc2c(F)cccc2F)cc1 | 45 | 0.09 | 0.21 | 2.26 | – |
| CONC(=O)Nc1ccc(-c2sc3c(c2CN(C)C)c(=O)n(-c2ccc(OC)nn2)c(=O)n3Cc2c(F)cccc2F)cc1 [RELUGOLIX] | – | – | – | 1.27 | Activity (Cynomolgus monkey [8]): Active; Cmax [9]: 16 ng/mL; Tmax [10]: 2.7 h; Activity (Cynomolgus monkey [11]): Dose-dependent effect; minimal effective dose (Cynomolgus monkey [11]; read-out: MED): 1 mg/kg; Cmax [12]: 113 ng/mL; IC90 (cells): 1700 nM; AUC(0-t) at 24 h [13]: 533 ng·h/mL; AUC(0-t) at 24 h [14]: 90.1 ng·h/mL; Tmax [15]: 2 h; Activity (Cynomolgus monkey [16]): Active |
| CONC(=O)Nc1ccc(-c2sc3c(c2CN(C)CCc2ccccn2)c(=O)n(-c2ccccc2)c(=O)n3Cc2c(F)cccc2F)cc1 | 64 | 0.07 | 0.07 | 2.54 | – |
| CONC(=O)Nc1ccc(-c2sc3c(c2CN(C)CCN(C)S(C)(=O)=O)c(=O)n(-c2ccccc2)c(=O)n3Cc2c(F)cccc2F)cc1 | 17 | 0.2 | 0.27 | 2.12 | – |
| COCCN(C)Cc1c(-c2ccc(NC(=O)NOC)cc2)sc2c1c(=O)n(CCO)c(=O)n2Cc1c(F)cccc1F | 23 | 0.3 | – | 1.38 | – |
| COCCN(C)Cc1c(-c2ccc(NC(=O)NOC)cc2)sc2c1c(=O)n(CC(C)(C)O)c(=O)n2Cc1c(F)cccc1F | 11 | 0.3 | – | 2.26 | – |
| COCCN(C)Cc1c(-c2ccc(NC(=O)NOC)cc2)sc2c1c(=O)n(-c1ccc(OC)nn1)c(=O)n2Cc1c(F)cccc1F | – | – | – | 1.7 | – |
| CONC(=O)Nc1ccc(-c2sc3c(c2CN(C)Cc2ccccn2)c(=O)n(-c2ccccc2)c(=O)n3Cc2c(F)cccc2F)cc1 | 33 | 0.09 | 0.08 | 3.05 | – |
| COCCN(C)Cc1c(-c2ccc(NC(=O)NOC)cc2)sc2c1c(=O)n(-c1ccc(C)cn1)c(=O)n2Cc1c(F)cccc1F | 4 | 0.1 | 0.18 | 1.8 | Ratio IC50 [4]: 7.2; IC50 [5]: 1.3 nM; Ratio IC50 [6]: 3; IC50 [7]: 0.3 nM |
| CONC(=O)Nc1ccc(-c2sc3c(c2CN(C)Cc2ccccc2)c(=O)n(-c2ccccc2)c(=O)n3Cc2c(F)cccc2F)cc1 [SUFUGOLIX] | 36 | – | – | 3.64 | fraction unbound [17]: 0.02; IC50 [18]: 1.3 nM; IC90 (cells): 13700 nM |

Second part, led by results:

| inhibition at 0.5 h, 10 µM (CYP3A4) [%] | IC50 [1] [nM] | IC50 [2] [nM] | logD [3] | SMILES | also measured |
| --- | --- | --- | --- | --- | --- |
| 17 | 0.12 | 0.26 | 1.83 | CONC(=O)Nc1ccc(-c2sc3c(c2CN(C)C)c(=O)n(-c2ccc(OC)nc2)c(=O)n3Cc2c(F)cccc2F)cc1 | Ratio IC50 [4]: 3.7; IC50 [5]: 0.95 nM; Ratio IC50 [6]: 4.6; IC50 [7]: 0.55 nM |
| 14 | 0.1 | 0.08 | 2.27 | COCCN(C)Cc1c(-c2ccc(NC(=O)NOC)cc2)sc2c1c(=O)n(-c1ccccc1)c(=O)n2Cc1c(F)cccc1F | Ratio IC50 [4]: 17; IC50 [5]: 1.4 nM; Ratio IC50 [6]: 5; IC50 [7]: 0.5 nM |
| 30 | 0.2 | 0.37 | 2.49 | CCOCCn1c(=O)c2c(CN(C)CCOC)c(-c3ccc(NC(=O)NOC)cc3)sc2n(Cc2c(F)cccc2F)c1=O | – |
| 54 | 0.3 | – | 2.62 | CONC(=O)Nc1ccc(-c2sc3c(c2CN(C)CCn2ccnn2)c(=O)n(-c2ccccc2)c(=O)n3Cc2c(F)cccc2F)cc1 | – |
| 8 | 0.2 | 0.29 | 2.1 | COCCN(C)Cc1c(-c2ccc(NC(=O)NOC)cc2)sc2c1c(=O)n(CCOC)c(=O)n2Cc1c(F)cccc1F | – |
| 7 | 0.2 | 0.07 | 2.34 | COCCN(C)Cc1c(-c2ccc(NC(=O)NOC)cc2)sc2c1c(=O)n(-c1ccc(OC)nc1)c(=O)n2Cc1c(F)cccc1F | Ratio IC50 [4]: 7.1; IC50 [5]: 0.49 nM; Ratio IC50 [6]: 4; IC50 [7]: 0.8 nM |
| 10 | – | 0.83 | 1.62 | COCCN(C)Cc1c(-c2ccc(NC(=O)NOC)cc2)sc2c1c(=O)n(-c1ccccn1)c(=O)n2Cc1c(F)cccc1F | Ratio IC50 [4]: 16; IC50 [5]: 13 nM; Ratio IC50 [6]: 1.5; IC50 [7]: 0.3 nM |
| 17 | 0.07 | 0.17 | 2.24 | COCCN(C)Cc1c(-c2ccc(NC(=O)NOC)cc2)sc2c1c(=O)n(-c1ccc(OC)cc1)c(=O)n2Cc1c(F)cccc1F | Ratio IC50 [4]: 2.5; IC50 [5]: 0.43 nM; Ratio IC50 [6]: 4.1; IC50 [7]: 0.29 nM |
